Test results from ChEMBL document CHEMBL3797202, “Novel Oxindole Sulfonamides and Sulfamides: EPZ031686, the First Orally Bioavailable Small Molecule SMYD3 Inhibitor” (ACS Med Chem Lett, 2016).

Experiments:
[1] = Apparent permeability in human Caco2 cells at 10 uM incubated for 120 mins by LC-MS/MS analysis; type: ADME, cell-based; conditions: Caco-2
In short: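 Caco-2 cell monolayers; permeability measured in the apical-to-basolateral direction, with an efflux ratio also determined.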

[2] = target: T1, Histone-lysine N-methyltransferase EHMT1 (Homo sapiens) (UniProt Q9H9B1); experiment: Inhibition of EHMT1 (unknown origin) at 10 uM relative to control
T1 sequence (whole entry): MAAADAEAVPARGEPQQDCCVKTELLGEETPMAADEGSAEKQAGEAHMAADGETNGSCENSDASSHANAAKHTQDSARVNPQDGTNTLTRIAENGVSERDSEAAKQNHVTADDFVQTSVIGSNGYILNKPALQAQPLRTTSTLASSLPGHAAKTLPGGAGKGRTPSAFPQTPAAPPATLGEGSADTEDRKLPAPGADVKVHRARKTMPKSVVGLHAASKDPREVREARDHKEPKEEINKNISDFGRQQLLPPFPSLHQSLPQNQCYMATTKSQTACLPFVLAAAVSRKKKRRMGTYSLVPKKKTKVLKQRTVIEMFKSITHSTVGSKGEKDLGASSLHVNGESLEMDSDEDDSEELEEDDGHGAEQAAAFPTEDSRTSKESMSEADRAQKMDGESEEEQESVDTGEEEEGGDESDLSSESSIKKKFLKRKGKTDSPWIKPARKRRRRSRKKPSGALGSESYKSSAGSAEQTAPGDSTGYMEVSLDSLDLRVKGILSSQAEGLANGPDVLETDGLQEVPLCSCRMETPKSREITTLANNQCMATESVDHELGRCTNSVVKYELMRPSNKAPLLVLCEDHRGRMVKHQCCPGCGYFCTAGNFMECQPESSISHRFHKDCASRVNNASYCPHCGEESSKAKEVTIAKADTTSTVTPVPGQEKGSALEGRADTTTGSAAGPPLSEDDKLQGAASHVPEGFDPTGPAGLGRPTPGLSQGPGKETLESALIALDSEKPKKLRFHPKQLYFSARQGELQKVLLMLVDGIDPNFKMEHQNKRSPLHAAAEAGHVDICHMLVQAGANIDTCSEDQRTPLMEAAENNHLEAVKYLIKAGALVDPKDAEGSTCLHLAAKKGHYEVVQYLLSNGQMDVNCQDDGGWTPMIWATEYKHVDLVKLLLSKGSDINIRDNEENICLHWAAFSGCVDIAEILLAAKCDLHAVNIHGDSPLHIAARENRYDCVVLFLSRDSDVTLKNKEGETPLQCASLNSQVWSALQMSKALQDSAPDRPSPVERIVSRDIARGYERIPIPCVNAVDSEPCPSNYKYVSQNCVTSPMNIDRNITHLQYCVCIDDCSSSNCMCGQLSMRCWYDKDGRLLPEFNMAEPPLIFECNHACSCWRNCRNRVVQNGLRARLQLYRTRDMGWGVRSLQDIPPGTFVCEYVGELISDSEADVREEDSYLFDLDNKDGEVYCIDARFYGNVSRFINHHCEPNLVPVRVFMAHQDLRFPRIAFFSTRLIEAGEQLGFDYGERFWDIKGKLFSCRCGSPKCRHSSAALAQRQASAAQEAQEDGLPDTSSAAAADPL

[3] = target: Histone-lysine N-methyltransferase PRDM9 (Homo sapiens) (UniProt Q9NQV7); experiment: Inhibition of PRDM9 (unknown origin) at 10 uM relative to control
[4] = target: Histone-lysine N-methyltransferase EZH2 (Homo sapiens) (UniProt Q15910); experiment: Inhibition of EZH2 (unknown origin) at 10 uM relative to control
[5] = target: N-lysine methyltransferase SMYD2 (Homo sapiens, UniProt Q9NRG4); experiment: Inhibition of SMYD2 (unknown origin)
[6] = Tmax in CD1 mouse at 50 mg/kg, administered through oral gavage by LC-MS/MS analysis; type: ADME, organism-based; conditions: in vivo
In short: (§1)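 Male CD-1 mice received a single bolus: 1 mg/kg i.v., or 5 or 50 mg/kg p.o. Values are mean ± SD, n = 3. […] Bioavailability was determined separately for each oral dose.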

[7] = Oral bioavailability in CD1 mouse at 50 mg/kg measured up to 24 hrs by LC-MS/MS analysis; type: ADME, organism-based; conditions: in vivo; in short: as §1
[8] = Volume of distribution at steady state in CD1 mouse at 1 mg/kg, iv as bolus dose measured up to 24 hrs by LC-MS/MS analysis; type: ADME, organism-based; conditions: in vivo, read-out: Vdss; in short: as §1
[9] = Cmax in CD1 mouse at 50 mg/kg, administered through oral gavage measured up to 24 hrs by LC-MS/MS analysis; type: ADME, organism-based; design: dose 50 mg/kg, route oral; conditions: in vivo; in short: as §1
[10] = target: T2, Histone-lysine N-methyltransferase SMYD3 (Homo sapiens, UniProt Q9H7B4); experiment: Inhibition of full length N-terminal His-tagged SMYD3 (1 to 428 residues) (unknown origin) expressed in Escherichia coli using N-terminal GST-tagged MEKK2 as substrate preincubated for 30 mins followed by substrate addition by scintillation proximity assay in presence of [3H]SAM
T2 sequence (Q9H7B4 whole entry): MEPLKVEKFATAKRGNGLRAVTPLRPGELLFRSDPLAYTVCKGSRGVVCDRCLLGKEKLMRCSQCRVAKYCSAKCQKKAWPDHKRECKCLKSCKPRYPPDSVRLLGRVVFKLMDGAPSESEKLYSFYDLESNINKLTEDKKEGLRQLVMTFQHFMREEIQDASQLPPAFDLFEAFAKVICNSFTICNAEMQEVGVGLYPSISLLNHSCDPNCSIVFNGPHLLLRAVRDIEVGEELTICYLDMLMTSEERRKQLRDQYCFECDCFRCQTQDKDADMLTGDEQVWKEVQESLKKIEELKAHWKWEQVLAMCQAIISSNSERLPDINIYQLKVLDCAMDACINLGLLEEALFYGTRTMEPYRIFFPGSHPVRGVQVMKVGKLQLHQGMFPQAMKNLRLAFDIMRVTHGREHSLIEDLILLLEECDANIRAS

[11] = Drug excretion in CD1 mouse urine at 1 mg/kg, iv as bolus dose after 24 hrs by LC-MS/MS analysis; type: ADME, organism-based; conditions: read-out: Drug excretion; in short: as §1
[12] = Cmax in CD1 mouse at 5 mg/kg, administered through oral gavage measured up to 24 hrs by LC-MS/MS analysis; type: ADME, organism-based; design: dose 5 mg/kg, route oral; conditions: in vivo; in short: as §1
[13] = target: T2, Histone-lysine N-methyltransferase SMYD3; experiment: Non-competitive inhibition of full length N-terminal His-tagged SMYD3 (1 to 428 residues) (unknown origin) expressed in Escherichia coli using fixed N-terminal GST-tagged MEKK2 substrate and varying SAM levels preincubated for 30 mins followed by substrate addition by filter plate assay
[14] = Clearance in CD1 mouse at 1 mg/kg, iv as bolus dose measured up to 24 hrs by LC-MS/MS analysis; type: ADME, organism-based; conditions: in vivo; in short: as §1
[15] = AUC (0 to last) in CD1 mouse at 50 mg/kg, administered through oral gavage measured up to 24 hrs by LC-MS/MS analysis; type: ADME, organism-based; design: dose 50 mg/kg, route oral, time 0 - last; conditions: in vivo; in short: as §1
[16] = Terminal half life in CD1 mouse at 1 mg/kg, iv as bolus dose by LC-MS/MS analysis; type: ADME, organism-based; conditions: in vivo, read-out: beta t1/2 (converted); in short: as §1

Sequence of Histone-lysine N-methyltransferase PRDM9 (Homo sapiens) (Q9NQV7 whole entry): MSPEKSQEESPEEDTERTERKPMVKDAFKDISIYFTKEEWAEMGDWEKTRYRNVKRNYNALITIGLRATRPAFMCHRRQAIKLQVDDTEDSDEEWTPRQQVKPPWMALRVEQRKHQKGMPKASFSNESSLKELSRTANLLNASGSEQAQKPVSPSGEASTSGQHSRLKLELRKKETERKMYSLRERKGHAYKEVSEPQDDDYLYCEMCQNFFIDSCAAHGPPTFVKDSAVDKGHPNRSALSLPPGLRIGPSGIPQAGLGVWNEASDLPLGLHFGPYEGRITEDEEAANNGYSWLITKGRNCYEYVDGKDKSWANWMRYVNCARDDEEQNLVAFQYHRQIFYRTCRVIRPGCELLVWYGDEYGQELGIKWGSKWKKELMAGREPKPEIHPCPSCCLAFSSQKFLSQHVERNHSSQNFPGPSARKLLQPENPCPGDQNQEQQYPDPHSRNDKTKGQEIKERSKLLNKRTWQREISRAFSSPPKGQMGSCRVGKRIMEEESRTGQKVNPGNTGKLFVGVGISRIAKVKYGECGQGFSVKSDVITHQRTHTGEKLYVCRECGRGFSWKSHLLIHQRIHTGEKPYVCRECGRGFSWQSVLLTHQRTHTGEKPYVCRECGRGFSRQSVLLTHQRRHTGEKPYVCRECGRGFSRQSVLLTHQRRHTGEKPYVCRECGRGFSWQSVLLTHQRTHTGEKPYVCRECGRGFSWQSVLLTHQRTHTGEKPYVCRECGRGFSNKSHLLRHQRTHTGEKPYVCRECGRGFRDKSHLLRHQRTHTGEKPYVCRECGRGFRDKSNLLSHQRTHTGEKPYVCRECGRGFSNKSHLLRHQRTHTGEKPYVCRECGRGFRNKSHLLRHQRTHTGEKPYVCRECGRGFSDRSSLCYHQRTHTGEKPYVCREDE
Sequence of N-lysine methyltransferase SMYD2 (Q9NRG4 whole entry): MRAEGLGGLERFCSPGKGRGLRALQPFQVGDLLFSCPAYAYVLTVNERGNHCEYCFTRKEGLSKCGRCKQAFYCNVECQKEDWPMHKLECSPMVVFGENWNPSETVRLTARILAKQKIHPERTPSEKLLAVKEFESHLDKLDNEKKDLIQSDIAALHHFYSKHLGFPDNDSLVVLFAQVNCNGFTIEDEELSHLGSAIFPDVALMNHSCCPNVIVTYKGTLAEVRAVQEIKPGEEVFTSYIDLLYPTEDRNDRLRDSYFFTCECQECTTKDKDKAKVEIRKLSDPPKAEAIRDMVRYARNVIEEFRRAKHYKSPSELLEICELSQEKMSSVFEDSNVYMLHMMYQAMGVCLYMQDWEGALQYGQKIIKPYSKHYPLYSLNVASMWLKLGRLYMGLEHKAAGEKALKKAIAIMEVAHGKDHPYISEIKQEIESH
Sequence of Histone-lysine N-methyltransferase EZH2 (Homo sapiens) (Q15910 whole entry, looked up): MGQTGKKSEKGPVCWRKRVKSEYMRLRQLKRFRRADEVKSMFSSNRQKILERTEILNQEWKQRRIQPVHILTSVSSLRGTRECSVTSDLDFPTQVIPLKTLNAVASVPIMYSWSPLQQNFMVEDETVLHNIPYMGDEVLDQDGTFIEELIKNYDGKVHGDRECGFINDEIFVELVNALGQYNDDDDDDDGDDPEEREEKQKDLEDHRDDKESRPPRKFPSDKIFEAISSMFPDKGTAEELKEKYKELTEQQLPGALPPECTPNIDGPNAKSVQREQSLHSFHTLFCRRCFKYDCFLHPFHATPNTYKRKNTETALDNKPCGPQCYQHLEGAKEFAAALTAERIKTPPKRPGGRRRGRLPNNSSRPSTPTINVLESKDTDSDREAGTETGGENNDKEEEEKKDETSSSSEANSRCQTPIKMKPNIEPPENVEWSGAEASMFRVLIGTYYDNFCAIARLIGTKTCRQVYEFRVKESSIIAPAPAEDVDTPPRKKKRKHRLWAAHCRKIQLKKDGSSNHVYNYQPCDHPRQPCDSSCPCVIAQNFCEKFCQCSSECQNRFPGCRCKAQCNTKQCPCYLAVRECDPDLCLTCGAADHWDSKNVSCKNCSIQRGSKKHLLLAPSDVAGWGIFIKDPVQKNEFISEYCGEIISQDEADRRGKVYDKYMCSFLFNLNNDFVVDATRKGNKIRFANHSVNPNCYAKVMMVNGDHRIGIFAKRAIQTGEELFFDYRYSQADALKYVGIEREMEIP

SMILES	Papp at 2 h, 10 µM [1] [×10⁻⁶ cm/s]	inhibition [2] [%]	inhibition [3] [%]	inhibition [4] [%]	IC50 [5] [nM]	Tmax [6] [h]	bioavailability [7] [%]	Vd [8] [L/kg]	Cmax [9] [ng/mL]	IC50 [10] [nM]	dose excreted at 24 h [11] [%]	Cmax [12] [ng/mL]	Ki [13] [nM]	clearance [14] [mL/min/kg]	AUC(0-t) at 24 h [15] [ng·h/mL]	half-life [16] [h]
O=C1Cc2cc(C(=O)N[C@H]3C[C@H]4CC[C@@H](C3)N4S(=O)(=O)N3CCC(NCc4ccccc4)CC3)c(Cl)cc2N1	0.34	< 30	< 30	< 30	> 50000	–	–	–	–	–	–	–	–	–	–	–
O=C1Cc2cc(C(=O)N[C@H]3C[C@H]4CC[C@@H](C3)N4S(=O)(=O)CC3CCN(CCCC(F)(F)F)CC3)c(Cl)cc2N1	0.64	< 30	< 30	< 30	> 50000	1.3	69	2.3	4690	3	20	345	1.2	27	21200	1.7
